Our source for the MIC, Inhibitory concentration and IC50 values is ChEMBL document CHEMBL1125212, “Dual-action cephalosporins: cephalosporin 3'-quinolone carbamates” (J Med Chem, 1991).

In brackets after ≈: the same amount, converted by molar mass.

One test relates to Enterococcus faecalis. Nature of the test: The compound was tested in vitro for minimum inhibitory concentration against Enterococcus faecalis ATCC 29212. It is filed as functional. Put shortly:
(§1)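 Agar dilution on Mueller-Hinton agar using 2-fold serial dilutions, giving final 128 to 0.0156 μg/mL (extended to 0.000977 μg/mL where needed). Inoculum was overnight broth culture diluted 100-fold, about 3×10^4 CFU/spot, applied by replicator. MIC read after overnight incubation at 36 °C.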

For test [1], the system named is Pseudomonas aeruginosa. Kind of test: The compound was tested in vitro for minimum inhibitory concentration against Pseudomonas aeruginosa 18S/H. The test is classed as functional. In outline:
as §1

For another test, the system named is Proteus mirabilis. Nature of the test: The compound was tested in vitro for minimum inhibitory concentration against Proteus mirabilis 90. It is filed as functional. Put shortly:
(§2)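 Proteus MICs by agar dilution on Mueller-Hinton medium containing 3% agar. Serial 2-fold dilutions gave final 128 to 0.0156 μg/mL (further to 0.000977 μg/mL). Inoculum was overnight broth diluted 100-fold, about 3×10^4 CFU/spot. Plates read after overnight incubation at 36 °C.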

For test [2], the system named is Escherichia coli. Kind of test: The compound was evaluated for the inhibition of [14C]- Pen G binding to Escherichia coli UB1005 penicillin-binding protein 3 60 kDa. Put shortly:
(§3)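 Membranes from sonicated E. coli UB1005 were solubilized. Binding to penicillin-binding proteins was measured as inhibition of [14C]penicillin G binding.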

A further test deals with Enterobacter cloacae. Nature of the test: The compound was tested in vitro for minimum inhibitory concentration against Enterobacter cloacae P99. It is filed as functional.
Test [3] deals with Pseudomonas aeruginosa. Kind of test: The compound was tested in vitro for minimum inhibitory concentration against Pseudomonas aeruginosa 8780. It is filed as functional. Put shortly: as §1
A further test deals with Streptococcus pyogenes. Kind of test: The compound was tested in vitro for minimum inhibitory concentration against Streptococcus pyogenes. The test is classed as functional. Put shortly: (§4)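 Streptococci tested by agar dilution on brain heart infusion agar with 20 units/mL bovine liver catalase. Final drug range 128 to 0.0156 μg/mL by 2-fold steps, extended to 0.000977 μg/mL when required. Inoculum about 3×10^4 CFU/spot from overnight broth diluted 100-fold. MIC after overnight incubation at 36 °C.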

Test [4] concerns Escherichia coli. Kind of test: The compound was tested in vitro for minimum inhibitory concentration against Escherichia coli TEM-1. It is filed as functional. In outline:
as §1

Test [5] concerns Escherichia coli. Nature of the test: The compound was evaluated for the inhibition of [14C]- Pen G binding to Escherichia coli UB1005 penicillin-binding protein 1a 90 kDa. Put shortly:
as §3

Test [6] relates to Escherichia coli. Kind of test: Inhibitory activity on replicative DNA biosynthesis in Escherichia coli H560 (permeabilised cells). The test is classed as functional, organism-based. Put shortly:
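E. coli H560 cells permeabilized with toluene. ATP-dependent incorporation of [3H]thymidine into trichloroacetic acid-insoluble material was measured. IC50 taken as the concentration giving 50% inhibition.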

Test [7] relates to Escherichia coli. Nature of the test: The compound was tested in vitro for minimum inhibitory concentration against Escherichia coli ATCC 25922. It is filed as functional. In outline:
as §1

Another test relates to Micrococcus luteus. Kind of test: The compound was tested in vitro for minimum inhibitory concentration against Micrococcus luteus ATCC 9341. It is filed as functional. Put shortly: as §1
The next test relates to Klebsiella pneumoniae. Nature of the test: The compound was tested in vitro for minimum inhibitory concentration against Klebsiella pneumoniae A. The test is classed as functional. Put shortly:
as §1

In test [8] the test system is Escherichia coli. Kind of test: Minimum inhibitory concentration for inhibition of [14C]- Pen G binding to Escherichia coli UB1005. The test is classed as functional. In outline:
as §3

For test [9], the system named is Escherichia coli. Kind of test: Minimum inhibitory concentration required to inhibit the activity of Escherichia coli UB1005. The test is classed as functional. Put shortly: as §1
Another test deals with Proteus vulgaris. Kind of test: The compound was tested in vitro for minimum inhibitory concentration against Proteus vulgaris 1028 BC. It is filed as functional. Put shortly: as §2
In test [10] the test system is Staphylococcus aureus. Nature of the test: The compound was tested in vitro for minimum inhibitory concentration against Staphylococcus aureus smith. It is filed as functional. Put shortly:
as §1

In test [11] the test system is Escherichia coli. Kind of test: The compound was tested in vitro for minimum inhibitory concentration against Escherichia coli 257. It is filed as functional. In outline:
as §1

In a further test the test system is Serratia marcescens. Nature of the test: The compound was tested in vitro for minimum inhibitory concentration against Serratia marcescens 1071. The test is classed as functional. In outline: as §1
Test [12] has as its system Escherichia coli. Nature of the test: The compound was evaluated for the inhibition of [14C]- Pen G binding to Escherichia coli UB1005 penicillin-binding protein 1b 90 kDa. In outline: as §3
The test system of test [13] is Staphylococcus aureus. Nature of the test: The compound was tested in vitro for minimum inhibitory concentration against Staphylococcus aureus 753. The test is classed as functional. Put shortly:
as §1

Test [14] has as its system Escherichia coli. Nature of the test: The compound was evaluated for the inhibition of [14C]- Pen G binding to Escherichia coli UB1005 penicillin-binding protein 2 66 kDa. In outline:
as §3

The test system of a further test is Streptococcus pneumoniae. Nature of the test: The compound was tested in vitro for minimum inhibitory concentration against Streptococcus pneumoniae 6301. It is filed as functional. In outline:
as §4

Test [15] relates to Escherichia coli. Nature of the test: Minimum inhibitory concentration required to inhibit the activity of Escherichia coli ATCC 25922. It is filed as functional. Put shortly:
as §1

Test [16] relates to Staphylococcus aureus. Nature of the test: The compound was tested in vitro for minimum inhibitory concentration against Staphylococcus aureus 67-0. It is filed as functional. In outline:
as §1

The subject of the next test is Citrobacter freundii. Kind of test: The compound was tested in vitro for minimum inhibitory concentration against Citrobacter Freundii BS-16. The test is classed as functional. In outline:
as §1

`O=CN[C@@H]1C(=O)N2C(C(=O)O)=C(COC(=O)N3CCN(c4cc5c(cc4F)c(=O)c(C(=O)O)cn5C4CC4)CC3)CS[C@H]12`: the minimal inhibitory concentration (MIC) against Enterococcus faecalis is 4 µg/mL (≈ 6.5 µM); against Pseudomonas aeruginosa [1], 1 µg/mL (≈ 1.62 µM); with Proteus mirabilis, 1 µg/mL (≈ 1.62 µM); against Enterobacter cloacae, 0.031 µg/mL (≈ 0.0504 µM); in the test on Pseudomonas aeruginosa [3], 2 µg/mL (≈ 3.25 µM); with Streptococcus pyogenes, 0.125 µg/mL (≈ 0.203 µM). The MIC against Escherichia coli [4] was determined as 0.063 µg/mL (≈ 0.102 µM); against Escherichia coli [7], 0.063 µg/mL (≈ 0.102 µM); against Micrococcus luteus, 0.5 µg/mL (≈ 0.812 µM); in the test on Klebsiella pneumoniae, 0.25 µg/mL (≈ 0.406 µM); in the test with Escherichia coli [8] it was 2 µg/mL (≈ 3.25 µM); in the test on Escherichia coli [9], 2 µg/mL (≈ 3.25 µM). In addition, the minimal inhibitory concentration (MIC) in the test on Proteus vulgaris was 0.063 µg/mL (≈ 0.102 µM); against Staphylococcus aureus [10], 0.5 µg/mL (≈ 0.812 µM); against Escherichia coli [11], 0.063 µg/mL (≈ 0.102 µM); against Serratia marcescens it was 0.125 µg/mL (≈ 0.203 µM); in the test with Staphylococcus aureus [13] it was 1 µg/mL (≈ 1.62 µM); against Streptococcus pneumoniae, 0.063 µg/mL (≈ 0.102 µM). Further, the MIC in the test with Escherichia coli [15] amounted to 0.06 µg/mL (≈ 0.0975 µM); against Staphylococcus aureus [16] it was 4 µg/mL (≈ 6.5 µM). The Inhibitory concentration is 100 µg/mL in the test with Escherichia coli [2], over 100 µg/mL with Escherichia coli [5], over 100 µg/mL with Escherichia coli [12] and over 100 µg/mL in the test on Escherichia coli [14]. Moreover, in the test with Escherichia coli [6], the IC50 amounted to 0.5 µg/mL (≈ 0.812 µM).
For the molecule `O=C(O)C1=C(COC(=O)N2CCN(c3cc4c(cc3F)c(=O)c(C(=O)O)cn4C3CC3)CC2)CS[C@@H]2[C@H](NC(=O)C(O)c3ccccc3)C(=O)N12` (stereo partly specified), the MIC was 4 µg/mL (≈ 5.54 µM) in the test on Enterococcus faecalis; 0.5 µg/mL (≈ 0.693 µM) against Pseudomonas aeruginosa [1]; 0.25 µg/mL (≈ 0.346 µM) with Proteus mirabilis; under 0.016 µg/mL against Enterobacter cloacae; 1 µg/mL (≈ 1.39 µM) against Pseudomonas aeruginosa [3]; under 0.016 µg/mL with Streptococcus pyogenes. For the same molecule, the MIC with Escherichia coli [4] came out at 0.031 µg/mL (≈ 0.043 µM); with Escherichia coli [7] it was 0.031 µg/mL (≈ 0.043 µM); in the test on Micrococcus luteus, 0.031 µg/mL (≈ 0.043 µM); in the test on Klebsiella pneumoniae it was 0.063 µg/mL (≈ 0.0873 µM); in the test on Escherichia coli [9] it was 1 µg/mL (≈ 1.39 µM); with Proteus vulgaris it was 0.063 µg/mL (≈ 0.0873 µM). For the same molecule, the minimal inhibitory concentration (MIC) with Staphylococcus aureus [10] is 0.25 µg/mL (≈ 0.346 µM); in the test with Escherichia coli [11] it was 0.031 µg/mL (≈ 0.043 µM); in the test on Serratia marcescens, 0.125 µg/mL (≈ 0.173 µM); in the test on Staphylococcus aureus [13], 0.5 µg/mL (≈ 0.693 µM); with Streptococcus pneumoniae, 0.031 µg/mL (≈ 0.043 µM); in the test on Escherichia coli [15], 0.03 µg/mL (≈ 0.0416 µM). Further, the minimal inhibitory concentration (MIC) against Staphylococcus aureus [16] amounted to 2 µg/mL (≈ 2.77 µM); against Citrobacter freundii it was 0.031 µg/mL (≈ 0.043 µM). In the test with Escherichia coli [6], this molecule registered an IC50 of 4 µg/mL (≈ 5.54 µM).
For the molecule `NC(=O)CO/N=C(\C(=O)N[C@@H]1C(=O)N2C(C(=O)O)=C(COC(=O)N3CCN(c4cc5c(cc4F)c(=O)c(C(=O)O)cn5C4CC4)CC3)CS[C@H]12)c1csc(N)n1`, the MIC was 0.5 µg/mL (≈ 0.614 µM) in the test on Enterococcus faecalis; 1 µg/mL (≈ 1.23 µM) against Pseudomonas aeruginosa [1]; 0.5 µg/mL (≈ 0.614 µM) in the test on Proteus mirabilis; 0.063 µg/mL (≈ 0.0774 µM) against Enterobacter cloacae; 2 µg/mL (≈ 2.46 µM) against Pseudomonas aeruginosa [3]; 0.031 µg/mL (≈ 0.0381 µM) against Streptococcus pyogenes. Moreover, the MIC is 0.063 µg/mL (≈ 0.0774 µM) against Escherichia coli [4]; 0.063 µg/mL (≈ 0.0774 µM) against Escherichia coli [7]; 0.063 µg/mL (≈ 0.0774 µM) against Micrococcus luteus; 0.125 µg/mL (≈ 0.154 µM) against Klebsiella pneumoniae; 1 µg/mL (≈ 1.23 µM) with Escherichia coli [8]; 1 µg/mL (≈ 1.23 µM) in the test with Escherichia coli [9]. Also, the minimal inhibitory concentration (MIC) with Proteus vulgaris came out at 0.063 µg/mL (≈ 0.0774 µM); against Staphylococcus aureus [10] it was 1 µg/mL (≈ 1.23 µM); in the test on Escherichia coli [11], 0.063 µg/mL (≈ 0.0774 µM); against Serratia marcescens, 0.125 µg/mL (≈ 0.154 µM); in the test with Staphylococcus aureus [13], 2 µg/mL (≈ 2.46 µM); with Streptococcus pneumoniae it was 0.031 µg/mL (≈ 0.0381 µM). In addition, the figures for the minimal inhibitory concentration (MIC) in the test on Escherichia coli [15] and against Staphylococcus aureus [16] were 0.06 µg/mL (≈ 0.0737 µM) and 4 µg/mL (≈ 4.92 µM), respectively. The Inhibitory concentration in the test on Escherichia coli [2] is under 0.1 µg/mL; in the test with Escherichia coli [5], 2 µg/mL; with Escherichia coli [12] it was 10 µg/mL; in the test on Escherichia coli [14] it was 100 µg/mL. In the test on Escherichia coli [6], this molecule gave a concentration for half-maximal inhibition (IC50) of 1.2 µg/mL (≈ 1.47 µM).
